Active and inactive are the calls of the source. The calls are words filed in the database; no cut-off is given here.
How the values were obtained:
Jurkat = experiment: Inhibition of heat shock-induced HSP70 expression in human Jurkat cells at 145 uM treated 2 hrs before beat shock challenge measured after 8 hrs by Western blotting; type: functional, cell-based
Procedure, shortened: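 Jurkat cells (low basal HSP70) got 145 μM compound or DMSO vehicle for 2 h, then a 30 min 43 °C heat shock and 8 h recovery at 37 °C. HSP70 and actin were read by Western blot. Controls were unheated cells and heated cells with no additive.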

[1] = target: Calcium/calmodulin-dependent protein kinase type II subunit beta (Homo sapiens, UniProt Q13554); experiment: Inhibition of CAMK2 using autocamtide-2 as substrate after 30 mins by PKLight assay
Chain of Calcium/calmodulin-dependent protein kinase type II subunit beta (Q13554 whole entry): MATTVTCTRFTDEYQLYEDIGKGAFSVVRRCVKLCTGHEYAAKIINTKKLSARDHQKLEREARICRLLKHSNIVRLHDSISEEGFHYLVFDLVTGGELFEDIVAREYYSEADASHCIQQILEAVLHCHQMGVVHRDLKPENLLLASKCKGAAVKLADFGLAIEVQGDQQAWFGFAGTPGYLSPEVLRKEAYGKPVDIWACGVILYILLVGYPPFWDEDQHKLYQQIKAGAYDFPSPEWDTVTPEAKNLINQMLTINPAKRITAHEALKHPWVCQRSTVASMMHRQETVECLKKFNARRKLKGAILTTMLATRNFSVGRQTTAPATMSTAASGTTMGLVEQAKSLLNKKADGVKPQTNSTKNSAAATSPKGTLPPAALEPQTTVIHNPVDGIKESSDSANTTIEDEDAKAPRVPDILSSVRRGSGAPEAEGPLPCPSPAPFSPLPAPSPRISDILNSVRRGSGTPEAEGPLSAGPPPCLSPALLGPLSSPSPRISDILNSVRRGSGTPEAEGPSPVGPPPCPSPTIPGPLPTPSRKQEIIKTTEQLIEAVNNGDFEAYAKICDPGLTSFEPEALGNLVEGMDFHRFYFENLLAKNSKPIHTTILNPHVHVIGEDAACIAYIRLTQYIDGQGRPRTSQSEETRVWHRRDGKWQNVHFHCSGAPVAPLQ

In the case of O=c1c(O)c(-c2ccc(O)c(O)c2)oc2cc(O)cc(O)c12 [QUERCETIN], the inhibition (Jurkat) is reported as “Active” and the IC50 [1] is reported as 3 µM.

Reference: ChEMBL document CHEMBL2062417, “Biotinylated quercetin as an intrinsic photoaffinity proteomics probe for the identification of quercetin target proteins” (Bioorg Med Chem, 2011)
